Measurements taken from ChEMBL document CHEMBL1177657, “Design and synthesis of novel hydroxyalkylaminomethylchromones for their IL-5 inhibitory activity” (Bioorg Med Chem, 2010).
Values joined by “and” are separate entries in the source; they are usually repeats but may differ in a detail not shown here. Identical values can stand only once.

Tests used:
Assay type in all cases: cell-based
[1] = biological target: T1, Interleukin-5 (Mus musculus) (UniProt P04401); assay: Inhibition of interleukin-5 in mouse Y16 cells at 30 uM
T1 sequence (whole entry): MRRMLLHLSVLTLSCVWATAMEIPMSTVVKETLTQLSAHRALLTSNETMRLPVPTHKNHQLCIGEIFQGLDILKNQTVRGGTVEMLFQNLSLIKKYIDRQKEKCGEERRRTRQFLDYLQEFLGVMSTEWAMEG
Outline: (§1)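 IL-5-dependent mouse pro-B Y16 cells were incubated with 3 units/mL mIL-5 for 48 h, with or without test sample. Cell metabolism was then read with the tetrazolium salt WST-1 as an index of proliferation.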

Interleukin-5 = biological target: T2, Interleukin-5 (Mus musculus, UniProt P04401); assay: Inhibition of interleukin-5 in mouse Y16 cells; outline: as §1
T2 sequence (P04401 whole entry): T1 sequence (whole entry)

[2] = biological target: T1, Interleukin-5 (Mus musculus); assay: Inhibition of interleukin-5 in mouse Y16 cells at 50 uM; outline: as §1

Row | Structure (SMILES) | inhibition [1] | IC50 (Interleukin-5) | inhibition [2]
1 | CC(C)(C)C(CO)NCc1coc2cccc(OCC3CCCCC3)c2c1=O (centres undefined) | 65% | 26.2 µM | 
2 | O=c1c(CNCCCO)coc2cccc(OCC3CCCCC3)c12 | 15% | > 50 µM | 
3 | O=c1c(CNC(CCO)c2ccccc2)coc2cccc(OCC3CCCCC3)c12 (centres undefined) | 30% | > 50 µM | 
4 | O=c1c(CNCCO)coc2cccc(OCC3CCCCC3)c12 | 13% | > 50 µM | 
5 | O=c1c(CNc2ccccc2)coc2cccc(OCC3CCCCC3)c12 | 14% | > 50 µM | 
6 | O=c1c(CNc2ccc(O)cc2)coc2cccc(OCC3CCCCC3)c12 | 57% | 27.3 µM | 
7 | O=c1c(CNCc2ccccc2)coc2cccc(OCC3CCCCC3)c12 | 32% | > 50 µM | 
8 | O=c1c(-c2ccc(O[C@@H]3O[C@H](CO)[C@@H](O)[C@H](O)[C@H]3O)cc2)coc2cc(O)cc(O)c12 [SOPHORICOSIDE] |  | 1.4 µM and 10.6 µM | 79.1%
9 | O=c1c(CNC(CO)CC2CCCCC2)coc2cccc(OCC3CCCCC3)c12 (centres undefined) | 93% | 17.3 µM | 
10 | CCCC(CO)NCc1coc2cccc(OCC3CCCCC3)c2c1=O (centres undefined) | 13% | > 50 µM | 
11 | O=c1c(CNC(CO)Cc2ccccc2)coc2cccc(OCC3CCCCC3)c12 (centres undefined) | 72% | 25.7 µM | 
12 | COc1ccc(NCc2coc3cccc(OCC4CCCCC4)c3c2=O)cc1 | 31% | > 50 µM | 
13 | O=c1c(CNC(CO)c2ccccc2)coc2cccc(OCC3CCCCC3)c12 (centres undefined) | 88% | 18.5 µM | 
14 | O=c1c(CNCCCCCO)coc2cccc(OCC3CCCCC3)c12 | 20% | > 50 µM | 
15 | CC(C)(CO)NCc1coc2cccc(OCC3CCCCC3)c2c1=O | 63% | 26.4 µM | 
16 | COc1ccc(CNCc2coc3cccc(OCC4CCCCC4)c3c2=O)cc1 | 43% | > 30 µM | 
17 | O=c1c(CNCc2ccc(O)cc2)coc2cccc(OCC3CCCCC3)c12 | 50% | 28.5 µM | 
